Experimental data from paper PMC7518337 (Chemistry of materials : a publication of the American …, 2018).

How the values were obtained:
[1] = clinical trial in liposarcoma; cited from earlier work
[2] = tested on: xenografted HCT116 p53^+/+ tumors; experiment: In vivo antitumor activity in colon cancer xenograft model; design: species or system BALB/c nude mice; settings: for amounts of apoptotic cells in xenograft tumors (TUNEL assay): compared to the control, Figure 6E
Summary of the method: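 Nude mice carried subcutaneous HCT116 p53+/+ xenografts in the right flank. They were randomised into groups of n = 6 and dosed every other day on days 1, 3, 5, 7, 9, 11 and 13. Test compounds and Nutlin-3 were given at 3 mg/kg, doxorubicin at 1.5 mg/kg, and PBS served as control. Tumors were excised on day 13 for H&E and TUNEL staining (×200). Mean ± s.e., n = 5.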

[3] = In vivo safety evaluation during and after anticancer treatment; design: species or system mice
Summary of the method: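 Xenograft-bearing nude mice were treated with test compound or doxorubicin control over a 13-day regimen. During and after treatment, blood counts (WBC, RBC, thrombocytes), liver weight, serum ALT and AST, and CRE and BUN were determined. A hospital clinical laboratory ran these by standard procedures. Liver and kidney sections were H&E stained. Mean ± s.e., t-test.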

HCT116 p53^+/+ cells = experiment: Cell cycle distribution; assay type: cell-based; settings: 200 nM PSP-^DPMI, 5 μM Nutlin3, 24 h
p53 and p21 expression = experiment: Western blot analysis of p53 and p21; assay type: cell-based; settings: PSP-^DPMI 200 nM, Nutlin3 5 μM, 24 h, p53 in HCT116 p53^+/+, MCF7, A375, p21 in HCT116 p53^+/+, vs PSP, PBS control

SMILES	adverse events in patients [1]	amounts of apoptotic cells in xenograft tumors (TUNEL assay) [2]	tumor pathomorphology (H&E) ([2]; tumors isolated on day 13, Figure 6C)	blood cell counts (WBCs, thrombocyte, RBCs) ([3]; Figure 8B–D)	kidney function and histology (CRE, BUN, H&E) ([3]; Figure 8I–K)	spleen health ([3]; Figure S15)	body weight ([3]; after a 13-day administration, Figure S14)	liver weight ([3]; compared to healthy mice, Figure 8E)	levels of liver enzymes ALT and AST ([3]; serum, compared to control or healthy mice, Figure 8F,G)	cell cycle effect (HCT116 p53^+/+ cells)	expression of p53 or p21 (p53 and p21 expression)
CCOc1cc(C(C)(C)C)ccc1C1=N[C@@](C)(c2ccc(Cl)cc2)[C@@](C)(c2ccc(Cl)cc2)N1C(=O)N1CCN(CCCS(C)(=O)=O)CC1 [RG7112]	thrombocytopenia and neutropenia have been seen in many patients										
COc1cccc2c1C(=O)c1c(O)c3c(c(O)c1C2=O)C[C@@](O)(C(=O)CO)C[C@@H]3O[C@H]1C[C@H](N)[C@H](O)[C@H](C)O1 [DOX, doxorubicin]		significantly increased	misshapen tumors and cells	a certain level of leukopenia and thrombopenia	symptoms of glomerular lesions	serious spleen failure	significant decrease of body weight	decreased liver weight	aberrant levels		
COc1ccc(C2=N[C@@H](c3ccc(Cl)cc3)[C@@H](c3ccc(Cl)cc3)N2C(=O)N2CCNC(=O)C2)c(OC(C)C)c1 [Nutlin3]		significantly increased								arrest in G0/G1 phase	significantly increased the expression of p53 or p21
